Measured values from different studies.
Protocols differ between the studies behind these lines. Values after ≈ are worked out from the molar mass of the structure shown.

SMILES	organism	assay	test system	conditions	endpoint	result
Cc1cc(CCCOc2c(C)cc(-c3noc(C(F)(F)F)n3)cc2C)on1	Enterovirus	cytopathic effect, inhibitor	HeLa	–	IC50	50 nM
CCCCCCCCCCCC(=O)Oc1c(C)c(O)c(C(=O)/C=C/c2ccccc2)c(OC)c1C	Pseudomonas aeruginosa	microbial killing, broth dilution	ATCC27853	–	MBC	> 5000 µg/mL
OC(Cn1cncn1)(Cn1cncn1)c1ccc(F)cc1F	Kluyveromyces marxianus	microbial growth, broth dilution	–	24 h	MIC90	1 µg/mL (≈ 3.27 µM)
O=C(Nc1ccccc1-c1ccc(F)c(F)c1)c1nccnc1C(F)(F)F	Mycosphaerella arachidis	microbial growth	–	–	EC50	0.12 µg/mL (≈ 0.316 µM)
CC1(C)S[C@@H]2[C@H](NC(=O)[C@H](N)c3ccccc3)C(=O)N2[C@H]1C(=O)O	Limosilactobacillus reuteri	microbial growth, broth dilution	ATCC23272	–	MIC	1 µg/mL
O=C1CC(N(OCc2ccccc2)C(=O)c2cc([N+](=O)[O-])cc(C(F)(F)F)c2)N1 (stereo not drawn)	Mycolicibacterium vaccae	microbial growth	–	–	MIC	6.25 µM
Nc1nc(-c2ccccc2)nc2[nH]nc(Nc3ccc(C(F)(F)F)cc3)c12	Enterovirus	cytopathic effect	HeLa	–	IC50	4590 nM
O=C(O)c1cn(C2CC2)c2cc(N3CCNCC3)c(F)cc2c1=O	Mycolicibacterium vaccae	microbial growth	10670	1000 µg/mL	inhibition zone	21 mm
C=CCON(C(=O)c1cc([N+](=O)[O-])cc(C(F)(F)F)c1)C1CC(=O)N1SC (stereo not drawn)	Mycolicibacterium vaccae	microbial growth	–	–	MIC	6.25 µM
